In series [1] the test system is Bacillus subtilis. The experiment in a line: Antibacterial activity against Bacillus subtilis MTCC 441 after 24 hrs by tube dilution method. It counts as functional. The following applies: MTCC 441, 24 h. The gist of the method: (§1)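 Tube dilution in Mueller-Hinton broth at pH 7.4. Two-fold serial dilutions from 1000 to 0.97 in 10% DMSO, with a DMSO-only inoculated control. Inoculum matched visually to a McFarland standard of about 1.5 × 10⁸ cells/mL. Incubation at 37 ± 1 °C for 24 h. MIC is the lowest concentration giving no growth; duplicate determinations, averaged.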

Series [2] deals with Rattus norvegicus. The experiment in a line: Antiinflammatory activity in rat assessed as inhibition of carrageenan-induced paw edema at 10 mg/kg, po administered 30 mins prior to carrageenan-challenge after 3 hrs relative to vehicle-treated control. It counts as functional. Summed up: (§2)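 Rats of 150–200 g, six per group. Oral dosing at 10 mg/kg as a suspension; controls receive 1% carboxymethylcellulose. After 30 min, 0.1 mL of 1% w/v carrageenan is injected into the left hind paw. Paw volume is measured by mercury displacement. Inhibition = (1 − Vt/Vc) × 100 from edema volumes; mean ± SEM.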
For orientation: Carrageenan injected into the paw causes an acute inflammation.

Series [3] has as its system Rattus norvegicus. The experiment in a line: Antiinflammatory activity in rat assessed as inhibition of carrageenan-induced paw edema at 10 mg/kg, po administered 30 mins prior to carrageenan-challenge after 4 hrs relative to vehicle-treated control. It counts as functional. The gist of the method:
as §2

The test system of series [4] is Staphylococcus aureus. The experiment in a line: Antibacterial activity against Staphylococcus aureus MTCC 3160 after 24 hrs by tube dilution method. It counts as functional. The following applies: MTCC 3160, 24 h. The gist of the method: as §1
In series [5] the test system is Mus musculus. The series is described as follows: Analgesic activity in mouse assessed as inhibition of acetic-acid induced writhing at 10 mg/kg administered 15 mins prior to acetic acid-challenge measured for 15 mins relative to vehicle-treated control. Type of series: functional. The gist of the method:
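Mice, at least six per group. Test compounds given at 10 mg/kg; acetic acid solution given 15 min later. Writhing is scored as abdominal contractions, trunk twists and hind-limb extensions. Percent inhibition of pain = (1 − Vt/Vc) × 100, where Vt and Vc are mean writhing counts in the treated and control groups.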
In general terms: Writhing tests count abdominal constrictions after an irritant is injected.

In series [6] the test system is Candida albicans. The series is described as follows: Antifungal activity against Candida albicans MTCC 183 after 48 hrs by tube dilution method. It counts as functional. The following applies: MTCC 183, 48 h. Summed up:
(§3)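 Tube dilution in Sabouraud dextrose broth at pH 7.4. Two-fold serial dilutions from 1000 to 0.97 in 10% DMSO, with a solvent control. Inoculum matched visually to a McFarland standard of about 1.5 × 10⁸ cells/mL. Incubation at 25 ± 1 °C for 48 h. MIC is the tube showing no fungal growth; duplicate determinations, averaged.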

Series [7] has as its system Rattus norvegicus. The series is described as follows: Antiinflammatory activity in rat assessed as inhibition of carrageenan-induced paw edema at 10 mg/kg, po administered 30 mins prior to carrageenan-challenge after 2 hrs relative to vehicle-treated control. It counts as functional. Summed up: as §2
In series [8] the test system is Escherichia coli. The series is described as follows: Antibacterial activity against Escherichia coli MTCC 4351 after 24 hrs by tube dilution method. Type of series: functional. The following applies: MTCC 4351, 24 h. The gist of the method:
as §1

In series [9] the test system is Aspergillus niger. The series is described as follows: Antifungal activity against Aspergillus niger MTCC 282 after 48 hrs by tube dilution method. Type of series: functional. The following applies: MTCC 282, 48 h. Summed up:
as §3

The subject of series [10] is Rattus norvegicus. The experiment in a line: Antiinflammatory activity in rat assessed as inhibition of carrageenan-induced paw edema at 10 mg/kg, po administered 30 mins prior to carrageenan-challenge after 1 hr relative to vehicle-treated control. Type of series: functional. Summed up: as §2
Series [11] relates to Pseudomonas aeruginosa. The series is described as follows: Antibacterial activity against Pseudomonas aeruginosa MTCC 424 after 24 hrs by tube dilution method. Type of series: functional. The following applies: MTCC 424, 24 h. The gist of the method: as §1
Series [12] concerns Rattus norvegicus. The series is described as follows: Ulcerogenic activity in Wistar albino rat assessed as ulcer index at 10 mg/kg, ip administered QD for 3 days. It counts as toxicity, organism-based. Details: dose 10 mg/kg, route intraperitoneal. Conditions: in vivo, 72 h. Summed up:
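Wistar rats of either sex, 150–200 g, six per group. Given 10 mg/kg ip once daily for 3 days; controls receive 10% v/v Tween 80. Fasted 36 h, then pylorus ligated on day 4. Killed 4 h after ligation; stomach opened along the greater curvature and ulcer index scored; mean ± SEM.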

Values after ≈ are worked out from the molar mass of the structure shown.

By MIC is commonly meant the least concentration at which growth counts as inhibited. Low readings indicate inhibition by little substance, high ones a need for much substance. For orientation: inhibition in vivo means the percentage by which the read-out fell short of the control.

Turning to `O=C1N=C(C2C(=O)c3ccccc3C2=O)CC(c2ccccc2)N1` (stereo not drawn), the MIC in series [1] amounted to 250 µg/mL (≈ 785 µM); in series [4], 125 µg/mL (≈ 393 µM); in [6], 500 µg/mL (≈ 1570 µM); in series [8], 62.5 µg/mL (≈ 196 µM); in series [9], 500 µg/mL (≈ 1570 µM); in [11], 125 µg/mL (≈ 393 µM). For the same compound, the inhibition in vivo at 10 mg/kg worked out at 21% in [2]; 11% in series [3]; 31% in series [5]; 33% in series [7]; 20% in series [10].

`O=C1N=C(C2C(=O)c3ccccc3C2=O)CC(c2ccccc2[N+](=O)[O-])N1` (stereo not drawn): the MIC in [1] came to 250 µg/mL (≈ 688 µM); in [4], 125 µg/mL (≈ 344 µM); in [6], 500 µg/mL (≈ 1380 µM); in [8] it was 31.2 µg/mL (≈ 85.9 µM); in [9], 500 µg/mL (≈ 1380 µM); in series [11], 250 µg/mL (≈ 688 µM). The inhibition in vivo at 10 mg/kg was 26% in series [2]; 32% in series [3]; 35% in series [5]; 30% in [7]; 11% in series [10].

Regarding `O=C1N=C(C2C(=O)c3ccccc3C2=O)CC(c2cccc([N+](=O)[O-])c2)N1` (stereo not drawn), the MIC in [1] came out at 250 µg/mL (≈ 688 µM); in series [4] it was 125 µg/mL (≈ 344 µM); in series [6], 500 µg/mL (≈ 1380 µM); in series [8] it was 250 µg/mL (≈ 688 µM); in series [9], 125 µg/mL (≈ 344 µM); in series [11], 250 µg/mL (≈ 688 µM). In addition, the inhibition in vivo at 10 mg/kg in [2] came to 21%; in series [3] it was 12%; in [5] it was 36%; in series [7], 36%; in [10], 27%.

`O=C1N=C(C2C(=O)c3ccccc3C2=O)CC(c2ccc([N+](=O)[O-])cc2)N1` (stereo not drawn): the MIC in series [1] came out at 250 µg/mL (≈ 688 µM); in series [4], 125 µg/mL (≈ 344 µM); in [6], 500 µg/mL (≈ 1380 µM); in [8] it was 500 µg/mL (≈ 1380 µM); in [9] it was 500 µg/mL (≈ 1380 µM); in series [11] it was 250 µg/mL (≈ 688 µM). In addition, the inhibition in vivo at 10 mg/kg in series [2] turned out to be 19%; in [3], 18%; in series [5], 38%; in series [7], 26%; in series [10], 16%.

As to `O=C1N=C(C2C(=O)c3ccccc3C2=O)CC(c2ccc(Cl)cc2)N1` (stereo not drawn), the MIC is 31.2 µg/mL (≈ 88.4 µM) in series [1]; 125 µg/mL (≈ 354 µM) in series [4]; 125 µg/mL (≈ 354 µM) in [6]; 125 µg/mL (≈ 354 µM) in series [8]; 125 µg/mL (≈ 354 µM) in series [9]; 62.5 µg/mL (≈ 177 µM) in series [11]. In addition, the inhibition in vivo at 10 mg/kg in [2] is 31%; in series [3] it was 34%; in [5] it was 44%; in series [7] it was 19%; in series [10], 15%. In addition, the UI in series [12] stood at 1.28.

Take `CN(C)c1ccc(C2CC(C3C(=O)c4ccccc4C3=O)=NC(=O)N2)cc1` (stereo not drawn): the MIC in [1] was determined as 125 µg/mL (≈ 346 µM); in [4], 125 µg/mL (≈ 346 µM); in [6], 500 µg/mL (≈ 1380 µM); in [8], 125 µg/mL (≈ 346 µM); in series [9], 500 µg/mL (≈ 1380 µM); in [11], 62.5 µg/mL (≈ 173 µM). The inhibition in vivo at 10 mg/kg in series [2] was 20%; in series [3] it was 16%; in [5], 52%; in series [7], 29%; in series [10], 15%.

On to `COc1ccc(C2CC(C3C(=O)c4ccccc4C3=O)=NC(=O)N2)cc1` (stereo not drawn), for which the MIC came to 125 µg/mL (≈ 359 µM) in [1]; 500 µg/mL (≈ 1440 µM) in series [4]; 250 µg/mL (≈ 718 µM) in series [6]; 250 µg/mL (≈ 718 µM) in [8]; 250 µg/mL (≈ 718 µM) in series [9]; 250 µg/mL (≈ 718 µM) in [11]. Also, the inhibition in vivo at 10 mg/kg in series [2] turned out to be 22%; in [3], 10%; in series [5], 31%; in series [7], 21%; in series [10] it was 22%.
